Measured values as given in ChEMBL document CHEMBL3621160, “Pseudosaccharin amines as potent and selective KV1.5 blockers” (Bioorg Med Chem Lett, 2015).

Experiments:
[1] = molecular target: Sodium-dependent dopamine transporter (Homo sapiens) (UniProt Q01959); assay: Inhibition of human DAT at 10 uM relative to control
In short: (§1)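 Screening panel of over 37 receptors and enzymes relevant to cardiovascular effects or toxicity. Each target was tested at a single concentration of 10 µM, with % activity reported.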

[2] = species: Oryctolagus cuniculus; assay: Toxicity in rabbit assessed as increase in gastrointestinal motility; assay type: organism-based; details: in vivo
[3] = Metabolic stability in rat liver microsomes assessed as compound remaining at 3 uM after 10 mins; assay type: ADME; details: read-out: Stability
In short: (§2)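 Parent compound at 3 µM was incubated 10 min in human, rat or mouse liver microsomes with appropriate co-factors. Read-out is percent of parent remaining.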

[4] = molecular target: Histamine H2 receptor (Homo sapiens) (UniProt P25021); assay: Inhibition of human histamine H2 receptor at 10 uM relative to control; in short: as §1
[5] = molecular target: Somatostatin receptor type 2 (Homo sapiens) (UniProt P30874); assay: Inhibition of human SS2 receptor at 10 uM relative to control; in short: as §1
Somatostatin receptor type 2 (Homo sapiens), sequence (P30874 whole entry): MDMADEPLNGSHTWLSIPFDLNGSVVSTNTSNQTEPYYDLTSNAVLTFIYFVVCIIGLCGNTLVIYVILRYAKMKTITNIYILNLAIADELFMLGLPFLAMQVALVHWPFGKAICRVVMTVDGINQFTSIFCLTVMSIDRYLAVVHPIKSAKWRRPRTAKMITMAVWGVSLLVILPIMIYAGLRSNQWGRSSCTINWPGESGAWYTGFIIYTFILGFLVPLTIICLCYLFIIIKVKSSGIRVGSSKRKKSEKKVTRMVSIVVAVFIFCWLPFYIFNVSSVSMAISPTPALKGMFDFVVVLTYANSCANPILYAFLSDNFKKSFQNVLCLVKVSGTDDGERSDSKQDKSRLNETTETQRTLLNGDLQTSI

[6] = molecular target: Potassium voltage-gated channel subfamily A member 5 (Homo sapiens, UniProt P22460); assay: Inhibition of human KV1.5 expressed in mouse L929 cells assessed as decrease in ultrarapid potassium current amplitude; assay type: cell-based
Potassium voltage-gated channel subfamily A member 5, sequence (P22460 whole entry): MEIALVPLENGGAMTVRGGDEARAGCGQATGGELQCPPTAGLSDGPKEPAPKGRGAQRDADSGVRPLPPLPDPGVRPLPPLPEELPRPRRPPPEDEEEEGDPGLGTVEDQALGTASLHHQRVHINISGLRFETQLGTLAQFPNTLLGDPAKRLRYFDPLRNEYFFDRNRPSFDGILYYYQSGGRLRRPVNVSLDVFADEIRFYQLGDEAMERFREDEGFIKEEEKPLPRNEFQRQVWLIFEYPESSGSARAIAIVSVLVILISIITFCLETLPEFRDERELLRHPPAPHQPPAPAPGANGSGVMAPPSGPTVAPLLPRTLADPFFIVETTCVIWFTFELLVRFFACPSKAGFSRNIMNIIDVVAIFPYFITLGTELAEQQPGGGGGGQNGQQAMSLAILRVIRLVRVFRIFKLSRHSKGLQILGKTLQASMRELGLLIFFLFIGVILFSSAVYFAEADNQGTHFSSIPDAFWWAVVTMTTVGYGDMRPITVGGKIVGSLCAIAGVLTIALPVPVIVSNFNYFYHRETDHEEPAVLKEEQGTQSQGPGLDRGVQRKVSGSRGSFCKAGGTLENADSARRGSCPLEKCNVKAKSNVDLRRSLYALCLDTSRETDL
In short: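 Potassium current block was measured in mouse fibroblast L929 cells expressing human KV1.5. IC50 values are means of 2-4 experiments.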

[7] = molecular target: Glucocorticoid receptor (Rattus norvegicus) (UniProt P06536); assay: Inhibition of rat glucocorticoid receptor at 10 uM relative to control; in short: as §1
Glucocorticoid receptor (Rattus norvegicus), sequence (P06536 whole entry): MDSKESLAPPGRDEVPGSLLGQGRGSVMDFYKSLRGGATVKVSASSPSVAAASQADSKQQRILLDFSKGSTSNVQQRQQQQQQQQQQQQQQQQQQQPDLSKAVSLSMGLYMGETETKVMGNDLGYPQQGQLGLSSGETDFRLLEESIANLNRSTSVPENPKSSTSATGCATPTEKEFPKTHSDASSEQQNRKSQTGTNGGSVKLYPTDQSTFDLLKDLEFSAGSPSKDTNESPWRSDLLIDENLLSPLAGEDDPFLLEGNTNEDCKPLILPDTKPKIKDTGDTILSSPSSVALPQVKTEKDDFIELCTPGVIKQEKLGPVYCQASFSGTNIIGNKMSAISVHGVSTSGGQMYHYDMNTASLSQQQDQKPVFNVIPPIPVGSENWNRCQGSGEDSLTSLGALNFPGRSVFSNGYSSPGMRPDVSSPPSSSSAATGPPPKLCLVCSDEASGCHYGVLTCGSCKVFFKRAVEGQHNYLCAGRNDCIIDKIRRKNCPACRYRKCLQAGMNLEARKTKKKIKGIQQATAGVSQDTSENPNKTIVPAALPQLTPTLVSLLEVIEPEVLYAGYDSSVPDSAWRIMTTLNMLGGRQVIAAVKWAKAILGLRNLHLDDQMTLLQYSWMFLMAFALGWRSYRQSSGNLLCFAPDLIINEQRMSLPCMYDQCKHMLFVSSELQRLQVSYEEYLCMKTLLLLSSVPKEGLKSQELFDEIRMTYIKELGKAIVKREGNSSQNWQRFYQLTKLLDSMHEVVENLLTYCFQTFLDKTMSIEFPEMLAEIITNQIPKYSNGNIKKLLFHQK

[8] = Cmax in rabbit at 0.3 to 3 mg/kg; assay type: ADME, organism-based, Oryctolagus cuniculus; details: in vivo
In short: (§3)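 Rabbits were dosed at 0.3, 1.0 and 3.0 mg/Kg. Effective refractory period was measured in atrium and ventricle, and blood pressure was recorded. The plasma concentration giving 20% atrial ERP prolongation (EC20) was calculated.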

[9] = species: Homo sapiens; assay: Inhibition of sodium channel (unknown origin) at 10 uM relative to control
In short: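 Calcium (ICa) and sodium (INa) currents were measured as percent inhibition at a single concentration of 10 µM. Values are means of 2-4 experiments.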

[10] = species: Rattus norvegicus; assay: Inhibition of rat sodium channel site 2 at 10 uM relative to control
In short: (§4)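 Single-concentration screen at 10 µM across a panel of over 37 receptors and enzymes linked to cardiovascular effects or toxicity. Read-out is percent activity.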

[11] = Half life in rat at 2 mg/kg administered as intra-arterial infusion for 10 mins and 5 mg/kg, po; assay type: ADME, organism-based; details: in vivo
In short: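 Rats (3 per compound) received intra-arterial infusion over 10 min or oral gavage. Vehicle for both routes was 40% PEG 400, 40% water and 20% ethanol. Values are means of 3 animals.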

[12] = molecular target: Adenosine receptor A2a (Homo sapiens) (UniProt P29274); assay: Inhibition of human adenosine A2A receptor at 10 uM relative to control; in short: as §1
Adenosine receptor A2a (Homo sapiens), sequence (P29274 whole entry): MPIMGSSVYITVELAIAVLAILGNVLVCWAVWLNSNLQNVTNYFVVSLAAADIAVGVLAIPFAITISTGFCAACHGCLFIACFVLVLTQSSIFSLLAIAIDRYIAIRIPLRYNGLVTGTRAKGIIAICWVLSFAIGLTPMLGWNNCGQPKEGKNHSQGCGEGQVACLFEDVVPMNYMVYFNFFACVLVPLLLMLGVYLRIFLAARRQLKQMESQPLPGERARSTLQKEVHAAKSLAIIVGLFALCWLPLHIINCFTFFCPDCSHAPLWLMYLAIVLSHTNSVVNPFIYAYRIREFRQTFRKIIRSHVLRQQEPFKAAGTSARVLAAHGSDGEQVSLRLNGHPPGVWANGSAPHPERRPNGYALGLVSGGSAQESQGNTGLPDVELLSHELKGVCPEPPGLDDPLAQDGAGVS

[13] = molecular target: Sodium-dependent serotonin transporter (Homo sapiens) (UniProt P31645); assay: Inhibition of human SERT at 10 uM relative to control; in short: as §1
Sodium-dependent serotonin transporter (Homo sapiens), sequence (P31645 whole entry, looked up): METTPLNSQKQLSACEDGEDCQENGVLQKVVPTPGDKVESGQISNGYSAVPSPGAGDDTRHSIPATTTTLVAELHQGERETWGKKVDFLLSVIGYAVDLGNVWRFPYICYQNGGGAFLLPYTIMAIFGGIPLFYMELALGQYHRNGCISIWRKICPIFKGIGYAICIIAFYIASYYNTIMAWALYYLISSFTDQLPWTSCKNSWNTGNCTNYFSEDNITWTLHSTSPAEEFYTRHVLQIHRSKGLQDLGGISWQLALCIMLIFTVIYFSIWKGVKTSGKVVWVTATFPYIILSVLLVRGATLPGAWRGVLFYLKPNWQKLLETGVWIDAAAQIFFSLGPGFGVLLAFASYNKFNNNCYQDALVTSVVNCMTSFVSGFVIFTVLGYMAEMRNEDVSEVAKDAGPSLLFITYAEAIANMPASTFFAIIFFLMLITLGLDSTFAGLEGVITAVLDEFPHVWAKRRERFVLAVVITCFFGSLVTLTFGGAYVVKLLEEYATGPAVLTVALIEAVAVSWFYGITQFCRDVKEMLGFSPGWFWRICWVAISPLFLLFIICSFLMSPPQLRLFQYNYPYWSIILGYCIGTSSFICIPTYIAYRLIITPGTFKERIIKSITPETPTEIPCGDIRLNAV

[14] = Metabolic stability in human liver microsomes assessed as compound remaining at 3 uM after 10 mins; assay type: ADME; details: read-out: Stability; in short: as §2
[15] = molecular target: Carnitine O-palmitoyltransferase 1, liver isoform (Rattus norvegicus) (UniProt P32198); assay: Inhibition of rat carnitine palmitoyltransferase-1 at 10 uM relative to control; in short: as §1
Carnitine O-palmitoyltransferase 1, liver isoform (Rattus norvegicus), sequence (P32198 whole entry, canonical isoform): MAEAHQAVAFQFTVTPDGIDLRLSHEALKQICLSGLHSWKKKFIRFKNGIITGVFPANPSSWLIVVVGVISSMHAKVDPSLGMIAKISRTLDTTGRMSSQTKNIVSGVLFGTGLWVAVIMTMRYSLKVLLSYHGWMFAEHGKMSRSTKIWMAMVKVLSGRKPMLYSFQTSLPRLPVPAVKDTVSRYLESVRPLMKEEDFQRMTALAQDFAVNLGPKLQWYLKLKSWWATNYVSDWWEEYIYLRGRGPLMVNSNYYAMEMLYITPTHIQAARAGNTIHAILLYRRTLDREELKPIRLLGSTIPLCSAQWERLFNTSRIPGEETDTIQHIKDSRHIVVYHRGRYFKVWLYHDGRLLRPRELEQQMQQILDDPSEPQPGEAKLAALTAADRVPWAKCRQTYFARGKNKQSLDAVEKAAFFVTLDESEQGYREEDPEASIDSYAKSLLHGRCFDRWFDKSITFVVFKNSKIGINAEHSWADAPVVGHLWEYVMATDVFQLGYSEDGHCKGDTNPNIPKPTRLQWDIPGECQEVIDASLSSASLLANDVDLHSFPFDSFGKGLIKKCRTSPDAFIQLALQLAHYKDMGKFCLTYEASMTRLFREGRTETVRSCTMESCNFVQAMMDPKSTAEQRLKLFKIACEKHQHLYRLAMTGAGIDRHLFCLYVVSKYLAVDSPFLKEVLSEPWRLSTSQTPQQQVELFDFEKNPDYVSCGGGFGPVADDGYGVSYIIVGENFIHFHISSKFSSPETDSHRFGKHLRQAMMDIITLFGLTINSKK

[16] = molecular target: 5-hydroxytryptamine receptor 2B (Homo sapiens) (UniProt P41595); assay: Inhibition of human 5HT-2B receptor at 10 uM relative to control; in short: as §1
5-hydroxytryptamine receptor 2B (Homo sapiens), sequence (P41595 whole entry, the tested form may be a part): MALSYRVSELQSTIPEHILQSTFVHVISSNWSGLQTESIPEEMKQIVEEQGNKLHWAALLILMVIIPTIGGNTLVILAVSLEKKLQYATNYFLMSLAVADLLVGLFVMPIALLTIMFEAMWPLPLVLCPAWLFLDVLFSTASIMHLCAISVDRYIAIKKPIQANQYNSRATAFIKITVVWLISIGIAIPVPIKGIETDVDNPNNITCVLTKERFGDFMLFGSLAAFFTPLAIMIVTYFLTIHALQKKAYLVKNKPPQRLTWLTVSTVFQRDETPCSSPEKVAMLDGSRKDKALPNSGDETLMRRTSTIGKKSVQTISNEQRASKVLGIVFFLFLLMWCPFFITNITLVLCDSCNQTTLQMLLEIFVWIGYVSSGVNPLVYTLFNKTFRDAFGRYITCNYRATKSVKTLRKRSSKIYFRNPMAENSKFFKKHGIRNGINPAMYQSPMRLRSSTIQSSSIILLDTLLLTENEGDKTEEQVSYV

[17] = tested on: Rattus norvegicus; assay: Induction of QT interval prolongation in rat at 3 mg/kg, iv administered as infusion for 5 mins by ECG analysis; assay type: functional
In short: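 Rats were dosed at 3 mg/Kg. Block of IKur was read as the percent change in the ECG QT interval; mean blood pressure and plasma concentration were recorded alongside. Values are means of 2-4 experiments.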

[18] = species: Oryctolagus cuniculus; assay: Toxicity in rabbit assessed as effect on ventricular effective refractory period; assay type: organism-based, Cardiac ventricle; details: in vivo; in short: as §3
[19] = molecular target: 5-hydroxytryptamine receptor 4 (Cavia porcellus) (UniProt O70528); assay: Inhibition of guinea pig 5-HT4 receptor at 10 uM relative to control; in short: as §1
[20] = molecular target: Cannabinoid receptor 1 (Homo sapiens) (UniProt P21554); assay: Inhibition of human CB1 receptor at 10 uM relative to control; in short: as §1
[21] = molecular target: Neuropeptide Y receptor type 1 (Homo sapiens) (UniProt P25929); assay: Inhibition of human NPY1-R at 10 uM relative to control; in short: as §1
[22] = molecular target: Calcitonin receptor (Homo sapiens) (UniProt P30988); assay: Inhibition of human calcitonin receptor at 10 uM relative to control; in short: as §1
[23] = molecular target: Melanocyte-stimulating hormone receptor (Homo sapiens) (UniProt Q01726); assay: Inhibition of human MC1 receptor at 10 uM relative to control; in short: as §1
Melanocyte-stimulating hormone receptor (Homo sapiens), sequence (Q01726 whole entry, looked up): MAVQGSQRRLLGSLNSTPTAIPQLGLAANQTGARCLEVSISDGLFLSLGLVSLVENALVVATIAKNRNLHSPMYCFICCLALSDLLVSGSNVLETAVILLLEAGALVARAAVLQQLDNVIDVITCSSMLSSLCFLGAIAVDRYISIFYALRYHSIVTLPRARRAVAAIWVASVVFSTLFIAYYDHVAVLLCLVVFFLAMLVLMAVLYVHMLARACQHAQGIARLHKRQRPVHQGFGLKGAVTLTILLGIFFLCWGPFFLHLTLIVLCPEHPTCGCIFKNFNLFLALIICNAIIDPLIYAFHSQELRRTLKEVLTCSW

[24] = molecular target: Adenosine receptor A3 (Homo sapiens) (UniProt P0DMS8); assay: Inhibition of human adenosine A3 receptor at 10 uM relative to control; in short: as §4
[25] = molecular target: B1 bradykinin receptor (Homo sapiens) (UniProt P46663); assay: Inhibition of human bradykinin B1 receptor at 10 uM relative to control; in short: as §1
[26] = molecular target: Mineralocorticoid receptor (Rattus norvegicus) (UniProt P22199); assay: Inhibition of rat aldosterone receptor at 10 uM relative to control; in short: as §1

Sodium-dependent dopamine transporter (Homo sapiens), sequence (Q01959 whole entry): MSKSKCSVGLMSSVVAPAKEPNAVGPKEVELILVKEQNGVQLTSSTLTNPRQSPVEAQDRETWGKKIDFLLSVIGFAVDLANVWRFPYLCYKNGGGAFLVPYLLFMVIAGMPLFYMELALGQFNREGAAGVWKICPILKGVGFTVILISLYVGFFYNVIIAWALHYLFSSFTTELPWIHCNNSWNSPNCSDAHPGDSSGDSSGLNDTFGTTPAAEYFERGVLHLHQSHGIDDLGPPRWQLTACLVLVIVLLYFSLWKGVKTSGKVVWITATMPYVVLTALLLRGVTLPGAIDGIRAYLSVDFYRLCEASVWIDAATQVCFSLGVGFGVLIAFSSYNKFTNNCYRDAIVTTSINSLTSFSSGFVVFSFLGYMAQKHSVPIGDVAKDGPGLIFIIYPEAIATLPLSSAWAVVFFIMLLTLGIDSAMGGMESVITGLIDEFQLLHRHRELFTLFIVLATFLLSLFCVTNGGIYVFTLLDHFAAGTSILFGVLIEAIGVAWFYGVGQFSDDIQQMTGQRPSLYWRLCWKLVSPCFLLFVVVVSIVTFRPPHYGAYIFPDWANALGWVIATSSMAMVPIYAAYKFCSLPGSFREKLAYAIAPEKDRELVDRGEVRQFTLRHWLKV

Compound | inhibition [1] | remaining at 10 min, 3 µM [3] | inhibition [4] | inhibition [5] | IC50 [6] | inhibition [7] | Cmax [8] | inhibition [9] | inhibition [10] | half-life [11] | inhibition [12] | inhibition [13] | remaining at 10 min, 3 µM [14] | inhibition [15] | inhibition [16] | Activity [17] | Activity [18] | inhibition [19] | other results
COc1cccc2c1C(NC[C@]1(c3ccccc3)CC[C@H](O)CC1)=NS2(=O)=O | 18% | 68% | 19% | 4% | 34 nM | 14% | 6.1 µM | 27% | 9% | 5.1 h | -5% | 10% | 90% | 4% | 2% | 66% | Non-toxic | 5% | Activity [2]: Toxic
COc1cccc2c1C(NC[C@]1(c3ccccc3)CC[C@H](NC(=O)OC(C)C)CC1)=NS2(=O)=O | 37% | 29% | 19% | 6% | 52 nM | 17% | 4.7 µM | 14% | 30% | 0.9 h | 23% | -6% | 85% | 0% | 27% | 68% | Non-toxic | 25% | inhibition [20]: -8%; inhibition [21]: 8%; inhibition [22]: 4%; inhibition [23]: -6%; inhibition [24]: 64%; inhibition [25]: -4%; inhibition [26]: 16%
